# Insulin prom act: TRM-6 insulin promoter activation; 130,000 tested, 0.81% active; TRM-6 cells, insulin promoter eGFP reporter, imaging; plate-scaled: unstimulated 0, stimulated control 100; activation, % at 2 µM;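 active = activation at 2 µM above a set limit, confirmed on inspection of the cell images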;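 also: share of cells whose green reporter signal exceeds an intensity cutoff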
#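 material = TRM-6 human fetal islet cells, insulin promoter–eGFP reporter | input = 1,000 TRM-6 cells seeded per well | benchmarks = stimulated versus unstimulated wells as plate controls | measured by = automated fluorescence imaging of paraformaldehyde-fixed, Hoechst-counterstained cells, green channel | schedule = compound exposure 48 h, 37 °C | reagent = tamoxifen at 0.75 µM added at seeding for reporter induction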
# An asterisk follows results filed as active. Shown is part of a subset that was picked to be rich in hits.
SMILES,Insulin prom act
CCn1c(O)c(C=Nc2cc(Cl)ccc2Cl)c(=O)n(CC)c1=O,-64.3
CC(C)CCC1(CN2CCCC2=O)C(=O)NC(=O)NC1=O,-8.6
COc1c(C)cc(C(=O)C2CCCN(Cc3ccccn3)C2)cc1C (stereo unspecified),319.0*
CCOC(=O)c1ccc(N=Cc2c(O)n(-c3ccccc3F)c(=S)[nH]c2=O)cc1,-2.7
CN(CC(=O)Nc1ccccc1-c1ccccc1)C1CCCCC1,-71.4
O=C(CNS(=O)(=O)c1cccs1)N1CCC2(CC1)OCCO2,0.0
Cc1ccc(C2N(c3ccccn3)C(=O)C3CCCN32)o1 (stereo unspecified),6.7
COP(=O)(OC)C(NC(=O)/C=C/c1ccccc1)C(Cl)(Cl)Cl (stereo unspecified),2.9
Cc1nn(Cc2ccccc2)c(C)c1C(=O)OCC(=O)Nc1ccccc1SCC#N,118.2
NC(=O)OCCSc1nnc(-c2cccc(C(N)=S)c2)o1,-5.6
Cc1ccc(Cc2c(C)nc3nc(SCC(=O)N4CCC5(CC4)OCCO5)nn3c2C)cc1,125.0*
CC1CN(O)C2CCc3nonc3C12O (stereo unspecified),-9.1
Nc1ccc(Cl)cc1C(=O)c1ccccc1Cl,433.3*
OC(CCNCCc1c[nH]c2ccccc12)C(F)(F)F (stereo unspecified),-9.1
C=Cn1ccnc1P(O)(=S)c1nc(C)c(CCOC(C)=O)s1 (stereo unspecified),2.9
O=C1NC(=O)C(CCc2ccncc2)(CCc2ccncc2)C(=O)N1Cc1ccc(F)cc1,-7.7
Nc1ccc(C2(c3ccc(N)cc3)CCCCC2)cc1,-6.7
CCOC(=O)c1cc(CC)sc1/N=C/C1C(=O)NC(=S)NC1=O,295.0*
O=P(O)(O)C#Cc1ccccc1,3.8
CC(=O)OC1C2CCCC1C(N1CCCC1)CC2 (stereo unspecified),-2.9
Cc1sc2nc(COC(=O)Cc3ccccc3)[nH]c(=O)c2c1C,-8.3
Cc1c(C=O)c2ccccc2n1Cc1ccc([N+](=O)[O-])cc1,8.8
CC(=Nc1c(C)n(C)n(-c2ccccc2)c1=O)c1c(O)n(Cc2ccccc2)c(=O)[nH]c1=O,0.0
CCC(CC)NC1CCCCC1OC (stereo unspecified),-7.4
Cc1ccc(C2=NC(C)(C)N3C2C3c2ccc([N+](=O)[O-])cc2)cc1 (stereo unspecified),7.7
SMILES,Insulin prom act
COc1ccc(N=Cc2c(O)n(-c3ccc(C)cc3)c(=O)[nH]c2=O)cc1,-83.3
CCCCc1nc2ccccc2c(=O)n1-c1ccc(Cl)cc1[N+](=O)[O-],-6.7
Cn1c(O)c(C(=NCCc2c[nH]c3ccccc23)c2ccccc2)c(=O)n(C)c1=O,0.0
Cc1ccc(OCC(=O)NCCN2CCN(C(=O)COc3ccc(C)cc3)CC2)cc1,2.6
CC(C)N1CCC2(CC1)NC(CO)(CO)CO2,-6.5
O=C(c1ccc(N2CC3CC(C2)c2cccc(=O)n2C3)c([N+](=O)[O-])c1)N1CCCCC1 (stereo unspecified),2.7
CC1CCC[C@H](O)CCCCCc2cc(O)cc(O)c2C(=O)O1 (stereo partly specified),147.6
CN1C(=O)N(C)C(=O)C2(Cc3c(ccc4ccccc34)N(C)C2)C1=O,129.4*
CCCCOc1nc2ccccc2c(=O)n1-c1ccccc1,3.3
Cc1cccc(-n2c(O)c(C=NCCCN3CCOCC3)c(=O)[nH]c2=O)c1C,2.7
CSc1ccc(C(=O)C2CCCN(Cc3cc4ccccc4[nH]3)C2)cc1 (stereo unspecified),-5.6
CN1CSC(=S)N(C)C1,-67.9
CC(=O)N(C1=NCCCS1)c1ccccc1Cl,-7.7
O=C1NC(=O)C(CCc2ccncc2)(Cc2ccc([N+](=O)[O-])cc2)C(=O)N1,6.7
O=c1c2ccccc2nc(-c2ccco2)n1-c1cccnc1,-2.9
Cc1c(C(=O)N2CCC3(CC2)OCCO3)sc2ncnc(N3CCN(c4ccccn4)CC3)c12,-3.1
CCN(CC)c1ccc(N=Cc2c(O)n(-c3cc(OC)ccc3OC)c(=O)[nH]c2=O)cc1,650.0*
O=C1NC(=O)N(c2ccc(Cl)cc2)C(=O)/C1=C\c1ccc(Sc2nc3ccccc3[nH]2)o1,7.4
CC(C)N(CC(O)c1cccc([N+](=O)[O-])c1)C(C)C (stereo unspecified),8.3
CN1/C(=C\C=C\C2=[N+](C)c3ccc4ccccc4c3C2(C)C)C(C)(C)c2ccccc21,151.4*
CC1CCC/C=C/C2CC(O)CC2C(O)/C=C/C(=O)O1 (stereo unspecified),227.6*
O=C(CN1CC(c2ccccc2)CC1=O)Nc1ccc(F)cc1 (stereo unspecified),-37.5
Cc1ccc(C(=O)Nc2ccc(Cl)cc2C(=O)c2ccccc2)cc1,113.3
O=C1C2CCN(CC2)C1Cc1ccc(OCCOc2ccccc2)cc1 (stereo unspecified),-7.7
O=C(COc1ccccc1)Nc1ccc(Cl)cc1C(=O)c1ccccc1,116.7
SMILES,Insulin prom act
O=C(Nc1ccc(Cl)cc1C(=O)c1ccccc1Cl)c1ccco1,230.0*
C[N+](C)(C)c1ccccc1,6.7
CN1/C(=C\C=C2C(=O)NC(=O)NC2=O)C(C)(C)c2ccccc21,0.0
C/C(=N\NC(=S)Nc1ccccc1)c1c(O)n(C)c(=O)n(C)c1=O,0.0
Cc1cc2ccccc2c(=O)n1CC(=O)NCC(=O)N1CCC2(CC1)OCCO2,-6.7
O=C1NC(=O)C(Cc2cccs2)C(=O)N1,0.0
CCOC(=O)C1SC2(C(F)F)CC1(O)c1c(c(OC)c3occc3c1OC)O2 (stereo unspecified),32.1
O=C(Nc1ccc(Br)cc1)c1nn(C23CC4CC(CC(C4)C2)C3)cc1Br,6.7
COC(=NC1CCCC1)C(O)c1c[nH]c2ccccc12 (stereo unspecified),666.7*
O=C(COc1ccc(Cl)cc1)N1CCN(Cc2ccc([N+](=O)[O-])cc2)CC1,9.1
Cc1c(N=Cc2c(O)n(CCc3ccc(F)cc3)c(=O)[nH]c2=O)c(=O)n(-c2ccccc2)n1C,400.0*
CC12CN3C(O)C(C)(C1)CC(C)(C2)C3O (stereo unspecified),-9.1
CC1(C)C2CC=C(CN3CCC(O)CC3)C1C2 (stereo unspecified),-77.3
CC12CCCCC1N(O)CN2O (stereo unspecified),3.4
OC1/C(=C/c2ccc(F)cc2)N2CCC1CC2 (stereo unspecified),0.0
O=[N+]([O-])[N-][n+]1cnn(Cc2ccc(Cl)cc2)c1,141.2*
CCN(CC)c1ccc(/C=N/c2sc3c(c2C#N)C2CCN3CC2)c(O)c1,284.6*
CN(C)CCCN=Cc1c(O)n(CCc2ccccc2)c(=O)[nH]c1=O,-6.7
O=C(NCc1ccc(C(=O)N2CCC3(CC2)OCCO3)cc1)c1cccc(Br)c1,226.7*
COc1ccc(N2C(=O)/C(=C/C=C/c3ccccc3[N+](=O)[O-])C(=O)NC2=S)cc1,0.0

# Screens: PubChem, Columbia University Molecular Screening Center
